Experiments:
[1] = target: NAD(P)H dehydrogenase [quinone] 1 (Mus musculus) (UniProt Q64669); assay: Induction of QR1 activity in mouse Hepa-1c1c7 cells assessed as drug concentration required to double enzyme activity after 48 hrs by MTT assay; assay type: cell-based
Method in brief: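 CD is the concentration that doubles QR1 activity. It was determined only for compounds whose induction ratio at 50 μM exceeded 2.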

[2] = target: NAD(P)H dehydrogenase [quinone] 1 (Mus musculus) (UniProt Q64669); assay: Induction of QR1 activity in mouse Hepa-1c1c7 cells assessed as induction ratio at 50 uM after 48 hrs by MTT assay relative to control; assay type: cell-based
Method in brief: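 QR1 induction is reported as the induction ratio, meaning activity relative to control, measured at a test concentration of 50 μM.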

[3] = target: T1, Aromatase (Homo sapiens, UniProt P11511); assay: Inhibition of CYP19A1 (unknown origin) at 50 uM preincubated with NADPH followed by DBF substrate addition after 30 mins by fluorescence based assay relative to control
T1 sequence (P11511 whole entry): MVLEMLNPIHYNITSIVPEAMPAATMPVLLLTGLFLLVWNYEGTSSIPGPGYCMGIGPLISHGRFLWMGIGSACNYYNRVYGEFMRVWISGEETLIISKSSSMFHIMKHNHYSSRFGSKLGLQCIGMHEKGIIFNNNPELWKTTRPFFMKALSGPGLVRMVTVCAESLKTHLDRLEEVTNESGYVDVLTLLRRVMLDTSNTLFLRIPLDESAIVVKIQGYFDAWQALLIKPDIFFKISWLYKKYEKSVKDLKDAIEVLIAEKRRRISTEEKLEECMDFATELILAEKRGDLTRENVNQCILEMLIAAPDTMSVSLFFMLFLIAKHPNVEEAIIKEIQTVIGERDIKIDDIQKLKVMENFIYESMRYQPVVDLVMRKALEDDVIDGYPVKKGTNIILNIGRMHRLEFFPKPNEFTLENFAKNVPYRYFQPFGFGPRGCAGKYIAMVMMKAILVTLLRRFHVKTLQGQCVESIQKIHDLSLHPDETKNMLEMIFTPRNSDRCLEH
Method in brief: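 Aromatase inhibition was screened at 50 μM test concentration. Activity is expressed as percent inhibition relative to vehicle-treated controls.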

[4] = target: T1, Aromatase; assay: Inhibition of CYP19A1 (unknown origin) preincubated with NADPH followed by DBF substrate addition after 30 mins by fluorescence based assay

Chain of NAD(P)H dehydrogenase [quinone] 1 (Mus musculus) (Q64669 whole entry): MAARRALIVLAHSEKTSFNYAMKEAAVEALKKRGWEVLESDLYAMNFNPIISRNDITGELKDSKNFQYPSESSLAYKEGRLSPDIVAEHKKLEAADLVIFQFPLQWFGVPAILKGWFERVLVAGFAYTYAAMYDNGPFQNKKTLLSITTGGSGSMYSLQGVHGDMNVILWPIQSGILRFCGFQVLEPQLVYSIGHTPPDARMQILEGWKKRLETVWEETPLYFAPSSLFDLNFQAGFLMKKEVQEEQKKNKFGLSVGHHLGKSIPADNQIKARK

SMILES | CD [1] | Ratio [2] | inhibition at 50 µM [3] | IC50 [4]
Clc1cccc(-c2cc3ccccc3[nH]2)c1 | 2.17 µM | 5.2 | 24.1% | –
Clc1ccccc1-c1cc2ccccc2[nH]1 | – | 1.4 | 21.5% | –
c1ccc(Cn2c(-c3ccccc3)cc3ccccc32)cc1 | – | 0.37 | 0% | –
Fc1cc(F)cc(-c2cc3ccccc3[nH]2)c1 | – | 0.58 | 11% | –
COc1cccc(-c2cc3ccccc3[nH]2)c1 | – | 1.3 | 48.4% | –
c1cncc(-c2cc3ccccc3[nH]2)c1 | – | 1.14 | 81.5% | 3.05 µM
O=[N+]([O-])c1ccc2[nH]c(-c3cccnc3)cc2c1 | – | 1.7 | 27.9% | –
Brc1ccc2[nH]c(-c3ccccc3)cc2c1 | 6.76 µM | 5.5 | 58.1% | 39.7 µM
Cn1c(-c2ccc(Cl)c(Cl)c2)cc2cc([N+](=O)[O-])ccc21 | – | 1.56 | 34% | –
Cc1ccc2cc(-c3ccccc3)[nH]c2c1 | – | 1 | 32.4% | –
Cc1ccc(-c2cc3ccccc3[nH]2)cc1 | 6.4 µM | 5.2 | 9.33% | –
Cn1c(-c2ccccc2)cc2ccccc21 | – | 0.5 | 0% | –
CCCCCc1ccc(-c2cc3ccccc3[nH]2)cc1 | – | 0.78 | 0% | –
Nc1ccc(-c2cc3ccccc3[nH]2)cc1 | – | 0.56 | 46.2% | –
C#CCn1c(-c2ccccc2)cc2ccccc21 | – | 0.87 | 26.3% | –
FC(F)(F)Oc1ccc(-c2cc3ccccc3[nH]2)cc1 | 29.1 µM | 2.48 | 1.86% | –
O=[N+]([O-])c1ccc2[nH]c(-c3ccc(Cl)c(Cl)c3)cc2c1 | – | 1.07 | 7.59% | –
Clc1ccc2[nH]c(-c3ccccc3)cc2c1 | 5.5 µM | 5.1 | 70.5% | 22.8 µM
Cc1ccccc1-c1cc2cc([N+](=O)[O-])ccc2[nH]1 | – | 0.78 | 71.5% | 6.87 µM
O=[N+]([O-])c1ccc2[nH]c(-c3ccccc3)cc2c1 | 5.76 µM | 3.92 | 77.7% | 9 µM
Clc1ccc(-c2cc3ccccc3[nH]2)cc1Cl | – | 0.57 | 22.6% | –
Fc1ccc(-c2cc3ccccc3[nH]2)cc1 | 17.8 µM | 2.73 | 21.8% | –
Clc1ccc(-c2cc3ccccc3[nH]2)cc1 | 2.75 µM | – | 15.8% | –
C(=N\OCc1ccccc1)/c1c(-c2ccccc2)[nH]c2ccccc12 | – | 0.5 | 23.2% | –

SMILES | CD [1] | Ratio [2] | inhibition at 50 µM [3] | IC50 [4]
COCn1c(-c2ccccc2)cc2ccccc21 | – | 1.9 | 20.2% | –
c1ccc2[nH]c(-c3ccsc3)cc2c1 | – | 0.67 | 22% | –
Nc1ccc2[nH]c(-c3ccc(Cl)c(Cl)c3)cc2c1 | 10.3 µM | 4.9 | 21.4% | –
c1ccc(C2Cc3ccccc3N2)cc1 (stereo not drawn) | – | 1.8 | 49% | –
c1ccc(-c2cc3ccccc3[nH]2)cc1 [2-PHENYL-1H-INDOLE] | – | – | 27.8% | –
Cn1c(-c2ccc(Cl)c(Cl)c2)cc2ccccc21 | 2.1 µM | 4.4 | 20% | –
CC(C)(C)OC(=O)n1c(-c2ccccc2)cc2ccccc21 | – | 1 | 11.9% | –
Nc1ccccc1C#Cc1cc(F)cc(F)c1 | – | 1.48 | 9.27% | –
N#Cc1ccc2[nH]c(-c3ccccc3)cc2c1 | – | 1.06 | 82.3% | 3.34 µM
COc1ccc2ccc(-c3cc4ccccc4[nH]3)cc2c1 | – | 0.74 | 0.07% | –
O/N=C/c1c(-c2ccccc2)[nH]c2ccccc12 | 11.7 µM | 3.1 | 40.4% | –
Clc1ccc2cc(-c3ccccc3)[nH]c2c1 | 6.8 µM | 4.25 | 13.6% | –
Nc1cccc(-c2cc3ccccc3[nH]2)c1 | 18.4 µM | 2.7 | 26.7% | –
COc1ccc(-c2cc3ccccc3[nH]2)cc1 | – | 1.56 | 0% | –
Nc1ccc2[nH]c(-c3ccccc3)cc2c1 | – | 0.72 | 41.4% | –
Cc1ccccc1-c1cc2ccccc2[nH]1 | – | 0.54 | 27.1% | –
Brc1ccc(-c2cc3ccccc3[nH]2)cc1 | 5.1 µM | 2.8 | 4.8% | –
N#Cc1ccc2[nH]c(-c3cccnc3)cc2c1 | 31.2 µM | 2.1 | 93.7% | 11.5 µM
c1ccc(-c2nc3ccccc3[nH]2)cc1 | – | – | 7.64% | –
CO/N=C/c1c(-c2ccccc2)[nH]c2ccccc12 | – | 1.3 | 24.7% | –
Cn1c(-c2ccc(Cl)c(Cl)c2)cc2cc(N)ccc21 | 46.7 µM | 2.14 | 42% | –
CN(C)c1ccc(-c2cc3ccccc3[nH]2)cc1 | – | 1.21 | 0% | –
Cn1c(-c2ccccc2)cc2cc([N+](=O)[O-])ccc21 | – | 0.89 | 77% | 3.88 µM
COc1cc(OC)cc(-c2cc3ccccc3[nH]2)c1 | 1.12 µM | 3.75 | 9.18% | –
